Measured values from different studies.
Target: Serine/threonine-protein kinase pim-3 (PIM3, Homo sapiens, UniProt Q86V86)

SMILES	assay	setting	measurement	value
COc1cc(/C=C/C(=O)CC(=O)/C=C/c2ccc(O)c(OC)c2)ccc1O	enzyme activity, inhibitor	1 µM	activity vs control	12%
CC(C)(C)C(=O)c1sc(NC2CCCCC2)nc1N	enzyme activity, inhibitor	10 µM	remaining activity	82%
CCC(=O)N[C@H]1CC[C@@H](C(=O)N(C)c2ccc(-c3nc4ccccc4o3)cc2)C1	cell-free assay, competition with immobilised ligand	1 µM	remaining binding	100%
COc1cc2c(N3CCN(C(=O)Nc4ccc(OC(C)C)cc4)CC3)ncnc2cc1OCCCN1CCCCC1	cell-free assay	0.5 µM	remaining signal	100%
Cn1c(=O)n(-c2ccc(C(C)(C)C#N)cc2)c2c3cc(-c4cnc5ccccc5c4)ccc3ncc21	enzyme activity, inhibitor	10 µM	remaining activity	87%
CS(=O)(=O)N1CCCC(NC(=O)[C@H](CCC2CCCCC2)NC(=O)c2ccc(CNC(=O)c3cnc4ccccn34)cc2)C1 (stereo partly drawn)	cell-free assay, competition with immobilised ligand	0.1 µM	remaining binding	99%
Nc1ncnc2occ(-c3ccc(NC(=O)Nc4cc(C(F)(F)F)ccc4F)cc3)c12	cell-free assay, inhibitor	20 µM	remaining signal	79%
FC(F)(F)c1ccc2c(c1)nc(-c1cccnc1)n2C1CC1	cell-free assay, competition with immobilised ligand	1 µM	remaining binding	100%
Cc1cc(NC(=O)c2cccc3cc(-c4cccc5[nH]nc(N)c45)ccc23)ccc1F	enzyme activity, inhibitor	0.1 µM	activity vs control	113%
CCCOc1ccc(OC)c(F)c1C(=O)c1ccc(C(=O)N[C@@H]2CNC[C@H]2NC(=O)c2ccc3[nH]ncc3c2)cc1	enzyme activity, inhibitor	10 µM	remaining activity	97%
CCN(CC)CCNC(=O)c1c(C)[nH]c(/C=C2\C(=O)Nc3ccc(F)cc32)c1C	enzyme activity, inhibitor	0.3 µM	inhibition	-17%
CC(=O)C1=C(C)N(c2cccc(C(F)(F)F)c2)C(=O)N[C@@H]1c1ccc(C#N)nc1	cell-free assay, competition with immobilised ligand	1 µM	remaining binding	100%
O=C(Nc1cnn(-c2csc(C(=O)NC3COC3)c2)c1)Nc1c(F)cccc1Cl	enzyme activity, inhibitor	5 µM	remaining activity	73.9%
CC(C)(C)c1nc2c(s1)c1nc(N)ncc1c1ccc(NS(=O)(=O)c3c(F)cccc3F)c(F)c12	enzyme activity, inhibitor, radiometric	1 µM	remaining activity	105%
O=C(NCc1ncc(C(F)(F)F)cc1Cl)c1ccc2c(c1)C1(CCS(=O)(=O)CC1)[C@H](C1CC1)N2S(=O)(=O)c1ccc(F)cc1	cell-free assay, competition with immobilised ligand	1 µM	remaining binding	100%
CCCS(=O)(=O)Nc1ccc(F)c(C(=O)c2c[nH]c3ncc(-c4ccc(Cl)cc4)cc23)c1F	enzyme activity, inhibitor	1 µM	inhibition	< 10%
Cc1cc(C)c(-n2ccn3nc(-c4cccnc4)cc23)cc1NC(=O)c1cc(C#N)cc(S(F)(F)(F)(F)F)c1	cell-free assay, competition with immobilised ligand	0.1 µM	remaining binding	83.1%
N#CCCc1ccc2c(c1)-c1[nH]c3ccc([N+](=O)[O-])cc3c1CC(=O)N2	cell-free assay	0.5 µM	remaining signal	70.9%
